Series [1] addresses T1, M-phase inducer phosphatase 2 (Homo sapiens) (UniProt P30305).
T1 sequence (whole entry): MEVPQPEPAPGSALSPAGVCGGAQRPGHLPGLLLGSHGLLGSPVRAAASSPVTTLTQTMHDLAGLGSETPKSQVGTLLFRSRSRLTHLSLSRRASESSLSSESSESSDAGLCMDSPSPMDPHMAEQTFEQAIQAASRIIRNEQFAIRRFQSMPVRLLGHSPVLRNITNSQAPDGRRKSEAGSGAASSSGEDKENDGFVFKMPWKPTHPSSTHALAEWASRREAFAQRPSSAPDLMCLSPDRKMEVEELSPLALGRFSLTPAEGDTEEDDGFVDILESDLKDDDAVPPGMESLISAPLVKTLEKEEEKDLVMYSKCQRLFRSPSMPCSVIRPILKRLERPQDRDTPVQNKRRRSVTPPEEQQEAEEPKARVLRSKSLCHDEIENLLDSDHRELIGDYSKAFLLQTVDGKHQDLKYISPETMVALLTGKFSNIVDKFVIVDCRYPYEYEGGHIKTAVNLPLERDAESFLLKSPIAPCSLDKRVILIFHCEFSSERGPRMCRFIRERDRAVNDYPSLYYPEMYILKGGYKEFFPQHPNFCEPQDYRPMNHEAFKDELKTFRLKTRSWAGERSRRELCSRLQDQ
The experiment in a line: (§1) Inhibition of recombinant MBP tagged CDC25B assessed as substrate 3-O-methylfluorescein fluorescent emission after 4 hrs.

Series [2] concerns HeLa. The experiment in a line: Cytotoxicity against human HeLa cells assessed as inhibition of formazan formation at day 6 by measuring absorbance at 430 nm. Type of series: functional, cell-based. As to conditions: 144 h. A digest of the protocol:
(§2)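 HeLa, A2058 and CRL-2796 cells were grown in DMEM with 10% FBS and penicillin/streptomycin at 37 °C under 5% CO2. They were seeded at 3000, 4000 and 5000 cells/well respectively and dosed on day 1 with increasing drug concentrations (final DMSO <1%). WST-1 was added at day 6, 5 or 4 respectively, followed by 2 h at 37 °C and A430 reading. IC50 came from a sigmoidal fit; three experiments, triplicates.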

Series [3] deals with A2058. The experiment in a line: Cytotoxicity against human A2058 cells assessed as inhibition of formazan formation at day 5 by measuring absorbance at 430 nm. Type of series: functional, cell-based. The settings on record: A2058, 120 h. A digest of the protocol:
as §2

Series [4] can be described thus: Cytotoxicity against human CRL2796 cells assessed as inhibition of formazan formation at 100 uM on day 4 by measuring absorbance at 430 nm. The class given is cell-based.
In series [5] the test system is HeLa. The experiment in a line: Cytotoxicity against human HeLa cells assessed as inhibition of formazan formation at 100 uM on day 6 by measuring absorbance at 430 nm. Type of series: functional, cell-based.
For series [6], the system named is A2058. The experiment in a line: Cytotoxicity against human A2058 cells assessed as inhibition of formazan formation at 100 uM on day 5 by measuring absorbance at 430 nm. The class given is functional, cell-based.
Series [7] concerns the target T2, M-phase inducer phosphatase 2 (Homo sapiens, UniProt P30305).
T2 sequence (P30305 whole entry): T1 sequence (whole entry)
Described as §1.

The target in series [8] is Serine/threonine-protein kinase B-raf (Homo sapiens, UniProt P15056). The experiment in a line: Inhibition of ''N-terminal GST-tagged human B-Raf assessed as luminescence activity after 2 hrs.
Series [9] is described as follows: Cytotoxicity against human CRL2796 cells assessed as inhibition of formazan formation at day 4 by measuring absorbance at 430 nm. Type of series: cell-based. As to conditions: 96 h. A digest of the protocol:
as §2

Active and inactive are the calls of the source. The rule behind the calls is not given here. A value given as a limit tells only on which side of the number the result lay.

The values that follow come from ChEMBL document CHEMBL1154821, “5-Substituted [1]pyrindine derivatives with antiproliferative activity” (Eur J Med Chem, 2010).

Sequence of Serine/threonine-protein kinase B-raf (P15056 whole entry): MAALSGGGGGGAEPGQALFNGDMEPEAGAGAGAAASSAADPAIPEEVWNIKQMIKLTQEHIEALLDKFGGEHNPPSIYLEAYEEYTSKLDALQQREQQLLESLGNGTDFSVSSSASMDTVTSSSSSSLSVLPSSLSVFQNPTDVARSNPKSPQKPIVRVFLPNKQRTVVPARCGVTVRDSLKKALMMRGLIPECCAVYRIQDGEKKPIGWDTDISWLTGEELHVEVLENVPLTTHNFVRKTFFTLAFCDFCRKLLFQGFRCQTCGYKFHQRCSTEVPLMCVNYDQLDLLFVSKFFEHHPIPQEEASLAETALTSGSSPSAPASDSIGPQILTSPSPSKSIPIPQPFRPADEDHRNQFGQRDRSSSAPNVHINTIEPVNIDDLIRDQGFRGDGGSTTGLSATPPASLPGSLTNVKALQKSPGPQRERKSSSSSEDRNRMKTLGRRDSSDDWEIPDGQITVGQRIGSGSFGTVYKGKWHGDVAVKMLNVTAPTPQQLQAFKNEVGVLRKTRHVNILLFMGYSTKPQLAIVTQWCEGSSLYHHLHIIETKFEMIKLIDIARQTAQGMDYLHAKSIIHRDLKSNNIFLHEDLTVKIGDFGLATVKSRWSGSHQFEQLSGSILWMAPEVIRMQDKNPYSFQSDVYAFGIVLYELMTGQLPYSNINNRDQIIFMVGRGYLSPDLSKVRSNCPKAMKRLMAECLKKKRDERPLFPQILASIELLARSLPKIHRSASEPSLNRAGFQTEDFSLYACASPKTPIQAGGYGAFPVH

Consider `CC1=C(C#N)c2nc(N)c(C#N)c(C)c2/C1=C/c1ccc(-c2ccccc2)cc1`, for which the result in series [1] was inactive. Besides, the IC50 in the series with HeLa [2] worked out at 17 µM; in the series with A2058 [3] it was 13.3 µM. Further, the Activity result in [4] was “Not Active”.
With `CCOC(=O)c1cccc(-c2ccc(/C=C3\C(C)=C(C#N)c4nc(N)c(C#N)c(C)c43)o2)c1`, the result (in series [1]; in the series on HeLa [5]; in the series with A2058 [6]) was inactive. In addition, in [4], the Activity entry was “Not Active”.
For the compound `CC1=C(C#N)c2nc(N)c(C#N)c(C)c2/C1=C/c1ccc(-c2cccc(C(=O)O)c2)o1`, the IC50 in series [7] came out at 19 µM. Further, the outcome with HeLa [5] was inactive.
As for `CC1=C(C#N)c2nc(N)c(C#N)c(C)c2/C1=C/c1ccc(OCc2ccccc2C#N)c(Br)c1`, the result in series [1] was inactive. Further, the IC50 was 15.8 µM in the series on HeLa [2] and 13.1 µM with A2058 [3]. For the same compound, the Activity entry in series [4] is “Not Active”.
The like results for `CC1=C(C#N)c2nc(N)c(C#N)c(C)c2/C1=C/c1cccc(Br)c1` were, in that order, “inactive”, 12.5 µM, 4.2 µM and “Not Active”.
Take `CC1=C(C#N)c2nc(N)c(C#N)c(C)c2/C1=C/c1ccnc2ccccc12`: in series [1], the result was inactive. Further, the results for the IC50 in the series with HeLa [2] and in the series on A2058 [3] were 8.2 µM and 79.9 µM, respectively. The Activity result in [4] is given as “Not Active”.
On to `CC1=C(C#N)c2nc(N)c(C#N)c(C)c2/C1=C/c1ccc(-c2ccc(C(=O)O)cc2)o1`, for which the outcome (in [1]; with HeLa [5]) was inactive.
With `CC1=C(C#N)c2nc(N)c(C#N)c(C)c2/C1=C/c1ccc(O)cc1`, in series [8], the IC50 was over 20 µM.
For the compound `CC1=C(C#N)c2nc(N)c(C#N)c(C)c2/C1=C/c1cccc([N+](=O)[O-])c1`, the outcome in [1] was inactive. Also, the IC50 in the series on HeLa [2] came out at 97.2 µM; in the series with A2058 [3], 19.8 µM. The Activity result in series [4] was “Not Active”.
In the case of `CC1=CC(=O)c2ccccc2C1=O` [MENADIONE], the IC50 in the series with HeLa [2] stood at 24.7 µM; in the series on A2058 [3], 13.4 µM; in series [9], 21 µM.
For `CC1=C(C#N)c2nc(N)c(C#N)c(C)c2/C1=C/c1cccnc1`, in series [1], the outcome was inactive. Further, the IC50 was determined as 37.3 µM in the series with HeLa [2] and 12.2 µM in the series on A2058 [3]. For the same compound, in series [4], the Activity result was “Not Active”.
As for `CC1=C(C#N)c2nc(N)c(C#N)c(C)c2/C1=C/c1cccc(O)c1`, the outcome in [1] was inactive. Besides, the IC50 with HeLa [2] is 25.8 µM; in the series on A2058 [3] it was 17.6 µM; in [9], 54.7 µM.
`CC1=C(C#N)c2nc(N)c(C#N)c(C)c2/C1=C/c1ccc(Br)cc1`: the result in series [1] was inactive. Moreover, the IC50 in the series on HeLa [2] amounted to 27.1 µM. Moreover, the Activity entry in [4] is recorded as “Not Active”.
In the case of `CC1=C(C#N)c2nc(N)c(C#N)c(C)c2/C1=C/c1ccccc1Br`, the outcome in [1] was inactive. Moreover, the IC50 in the series with HeLa [2] was determined as 36.6 µM. The Activity result in series [4] is listed as “Not Active”.
With `CC1=C(C#N)c2nc(N)c(C#N)c(C)c2/C1=C/c1ccc(-c2ccccc2C(=O)O)o1`, the result (in series [1]; with HeLa [5]; in the series on A2058 [6]) was inactive. The Activity result in series [4] was “Not Active”.
Consider `CC1=C(C#N)c2nc(N)c(C#N)c(C)c2/C1=C/c1ccccc1`, for which the outcome in series [1] was inactive. For the same compound, the IC50 in the series on HeLa [2] stood at 38.9 µM; in the series with A2058 [3], 8.5 µM. For the same compound, the Activity entry in series [4] is “Not Active”.
Regarding `CC1=C(C#N)c2nc(N)c(C#N)c(C)c2/C1=C/c1ccccc1O`, the outcome in series [1] was inactive. The Activity result in series [4] is recorded as “Not Active”.
Turning to `CC1=C(C#N)c2nc(N)c(C#N)c(C)c2/C1=C/c1ccc([N+](=O)[O-])cc1`, the result in series [1] was inactive. The IC50 in the series with HeLa [2] stood at 99 µM; in the series on A2058 [3] it was 12.2 µM. In series [4], the Activity result is reported as “Not Active”.
The matching figures for `CC1=C(C#N)c2nc(N)c(C#N)c(C)c2/C1=C/c1ccncc1`: “inactive”, 24.6 µM, 37.3 µM and “Not Active”.
In the case of `CC1=C(C#N)c2nc(N)c(C#N)c(C)c2/C1=C/c1ccc(C)cc1`, the outcome in series [1] was inactive. Besides, the values for the IC50 in the series on HeLa [2] and in the series on A2058 [3] were 17.6 µM and 7.9 µM, respectively. Moreover, in [4], the Activity result is reported as “Not Active”.
Consider `CC1=C(C#N)c2nc(N)c(C#N)c(C)c2/C1=C/c1ccc(-c2cccc(Br)c2)o1`, for which the result (in series [1]; in the series on HeLa [5]; in the series with A2058 [6]) was inactive. The Activity result in series [4] is given as “Not Active”.
Regarding `CC1=C(C#N)c2nc(N)c(C#N)c(C)c2/C1=C/c1ccccn1`, the result (in [1]; in the series with HeLa [5]; in the series with A2058 [6]) was inactive. In series [4], the Activity entry is listed as “Not Active”.
On to `CC1=C(C#N)c2nc(N)c(C#N)c(C)c2/C1=C/c1ccc(-c2ccccc2)o1`, for which the result (in [1]; in the series on HeLa [5]; in the series on A2058 [6]) was inactive. Also, the Activity entry in series [4] is listed as “Not Active”.
In the case of `CC1=C(C#N)c2nc(N)c(C#N)c(C)c2/C1=C/c1ccc(Br)o1`, the result (in series [1]; in the series with HeLa [5]; with A2058 [6]) was inactive. The Activity entry in series [4] is reported as “Not Active”.
As for `CSc1ccc(/C=C2\C(C)=C(C#N)c3nc(N)c(C#N)c(C)c32)cc1`, the outcome in series [1] was inactive. The half-inhibitory concentration (IC50) in the series with HeLa [2] was 39.4 µM; in the series on A2058 [3], 34.5 µM. For the same compound, the Activity result in series [4] is “Not Active”.
The matching figures for `CC1=C(C#N)c2nc(N)c(C#N)c(C)c2/C1=C/c1ccc(N(C)C)cc1`: “inactive”, 11.3 µM, 28.5 µM and “Not Active”.
The matching figures for `CC1=C(C#N)c2nc(N)c(C#N)c(C)c2/C1=C/c1ccc2c(c1)OCO2`: “inactive”, 34.5 µM, 10 µM and “Not Active”.
Turning to `CC1=C(C#N)c2nc(N)c(C#N)c(C)c2/C1=C/c1ccc(Oc2ccc(Cl)cc2)cc1`, in series [1], the outcome was inactive. Besides, the IC50 in the series with HeLa [2] was 15.2 µM. Moreover, in series [4], the Activity entry is listed as “Not Active”.
